The list is not random: actives were taken first. Their share in the collection is about 1.4%.
HTRA1 inh = blocks human HTRA1 serine peptidase. Q92743. recombinant HTRA1, FP-rhodamine activity-based probe, fluorescence polarization. inhibition, % at 5.96 µM. 0.5% of 340,000 active. AID 504803; in the data active means inhibition above about 36%;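 further: 0% = enzyme with DMSO and 100% = wells lacking enzyme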
RBBP9 inhibitor = blocks human serine hydrolase RBBP9 | recombinant RBBP9, FP-Rh probe fluorescence polarization | inhibition, % at 7.94 µM | 0.2% of 220,000 active;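 active means inhibition above the campaign mean of all tested compounds plus 3 SD, cut at about 14% in these data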;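 further: plate controls were DMSO wells with RBBP9 for no effect and wells lacking RBBP9 protein for full effect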
Target sequence (O75884 whole entry, looked up): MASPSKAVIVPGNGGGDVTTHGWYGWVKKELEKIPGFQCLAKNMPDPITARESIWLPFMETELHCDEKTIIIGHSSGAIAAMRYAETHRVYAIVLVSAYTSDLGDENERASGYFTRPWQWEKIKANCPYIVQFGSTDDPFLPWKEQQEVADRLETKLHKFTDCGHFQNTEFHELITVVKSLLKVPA
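Measured by – fluorescence polarization · Test system – RBBP9 protein · Input – 2.5 µM RBBP9 dispensing solution, before mixing · Measure – percent inhibition from mP, scaled between DMSO and no-protein wells · Benchmarks – DMSO-treated enzyme wells and wells lacking RBBP9 · Times – preincubation 30 min plus labeling 45 min at 25 °C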
mABHD4 FP = inhibits mouse alpha/beta hydrolase domain 4; inhibition, % at 8.92 µM; purified mABHD4, FP-Rh probe fluorescence polarization; Q8VD66; 0.54% of 370,000 active; AID 720543;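 active means inhibition exceeding the mean over every tested compound plus 3 SD, cut at about 30% in these data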;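 further: 0% = plate median of compound wells and 100% = S159A mutant with DMSO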
Target sequence (Q8VD66 whole entry, looked up, the tested form may be a part): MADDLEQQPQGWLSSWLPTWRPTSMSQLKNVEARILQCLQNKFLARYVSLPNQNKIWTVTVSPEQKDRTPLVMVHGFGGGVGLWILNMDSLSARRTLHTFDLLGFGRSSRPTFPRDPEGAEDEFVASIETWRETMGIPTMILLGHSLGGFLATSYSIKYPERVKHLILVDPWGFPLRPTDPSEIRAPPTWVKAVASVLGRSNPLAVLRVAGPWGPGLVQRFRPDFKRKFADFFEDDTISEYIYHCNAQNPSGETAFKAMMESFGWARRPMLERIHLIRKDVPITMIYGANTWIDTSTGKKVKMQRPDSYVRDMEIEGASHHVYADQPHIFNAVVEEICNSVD
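Assay system: wild-type mouse ABHD4 protein; compound: single nominal dose of 8.92 µM, 0.89% DMSO final; schedule: 45 min + 60 min at 25 °C; measured by: FP readout, ex 525 nm / em 598 nm; evaluation: % inhibition of FP-Rh probe binding versus controls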
SIAE primary = human SIAE inhibition, primary screen; Q9HAT2; SIAE FP-Rh probe binding, fluorescence polarization; inhibition, % at 9.66 µM; 0.69% of 370,000 active; AID 1053197;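 active means inhibition above a cutoff: mean of compounds within the control limits plus 3 SD of those, cut at about 17% in these data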;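 further: 0% = plate median of compound wells and 100% = probe without SIAE protein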
mABHD4 conf = confirmation of mouse ABHD4 inhibitors | shares compounds with mABHD4 FP | purified mABHD4, FP-Rh probe fluorescence polarization | inhibition, % at 8.92 µM | 55% of 1,800 active | AID 720658;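 active means mean inhibition across replicates above the hit cutoff set in the primary screen, cut at about 30% in these data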;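 further: 0% = wild-type ABHD4 with DMSO and 100% = catalytically dead S159A mutant with DMSO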
Active calls of the source: *; . = not tested or not shown; ! = not confirmed by another sample.

SMILES	HTRA1 inh	RBBP9 inhibitor	mABHD4 FP	SIAE primary	mABHD4 conf
COc1ccccc1NC(=O)COC(=O)c1cc2ccccc2cc1O	5	.	-5	1	.
Cn1c(/C=C/c2ccc(Cl)cc2)nc2ccccc2c1=O	0	.	57*	-2	-18
CC1CCN(c2ccc(C(=O)O)cc2NS(=O)(=O)c2ccccc2[N+](=O)[O-])CC1	.	.	44*	1	42*
CC(C)[C@@H]1CC[C@@H](C)C[C@H]1OC[B-](F)(F)F	.	.	43*	8	47*
COC(=O)c1ccc2nc(-c3cccc(Cl)c3)c(Cc3cccc(F)c3)n2c1	.	.	-7	-4	.
CC1(C(=O)NCc2ccccc2)CCC(=O)N1CC(F)(F)F (configuration not stated)	.	.	0	13	.
O=C(NCc1ccc(F)cc1)N1[C@H]2CC[C@@H]1C=C(c1ccc(F)cc1OCc1ccccc1)C2	-22	.	2	-5	.
COC(=O)CSc1nnc(-c2ccc(NS(=O)(=O)c3ccc(C(C)(C)C)cc3)cc2)o1	.	.	-8	-13	.
O=C(O)CCC(=O)Nc1ccc(N2CCCCCC2)cc1	8	8	32*	4	12
CCN(Cc1cc(OC)c(OC)c(OC)c1)S(=O)(=O)c1ccccc1Br	.	.	5	-1	.
CC(=O)Nc1cccc(/C(C)=N/Nc2ccc(S(=O)(=O)Nc3ccccc3C(=O)O)cc2[N+](=O)[O-])c1	7	.	42*	7	63*
Oc1ccc(Nc2nc(-c3ccc4ccccc4c3)cs2)cc1	32	0	6	9	.
Cc1cc(-c2ccc3c(c2)COc2c4ccccc4nn2-3)on1	-1	.	31*	-3	-2
COc1ccc2nc(Nc3nc(C)c(C(C)=O)s3)sc2c1	15	-3	35*	5	54*
O=C(c1ccccc1)N1CCC2CCN(S(=O)(=O)c3ccccc3)CC21 (configuration not stated)	.	.	-9	3	.
COc1ccc(C(NC(C)=O)c2ccc3cccnc3c2O)c(OC)c1 (configuration not stated)	27	.	.	.	.
CCN(CC)C(=O)Cn1cc(C(=O)C(=O)Nc2ccc3c(c2)OCCO3)c2ccccc21	-8	.	-13	-13	.
COc1ccc(CN2CCN(Cc3c[nH]c4ccccc34)CC2)c(OC)c1	3	.	33*	7	7
CN(Cc1ccc(F)cc1)C(=O)CN1C(=O)C2(OCCCO2)c2ccccc21	.	.	-3	-2	.
COc1cccc2[nH]c3ccccc3c(=O)c12	3	.	.	.	.
Cc1ccc(N2CC(C(=O)NCc3cccs3)CC2=O)cc1C (configuration not stated)	2	-3	-2	16	.
CCCCCc1c(-c2ccc(F)cc2F)ncn1CCc1ccccc1OC	.	.	0	5	.
COC(=O)[C@]12C[C@H](CC(=O)N3CCC(c4ccccc4)CC3)C(=O)N(CCC3=CCCCC3)C1=C[C@H](C1CCCC1)O[C@@H]2C	.	.	8	2	.
CC1=CC2(O)OCCN(CCO)C2=CC1=O (configuration not stated)	11	9	30*	0	6
CC(C)n1cnc2c(NCc3ccccc3)cc(Cc3ccc(F)cc3)cc21	11	.	31*	7	21
SMILES	HTRA1 inh	RBBP9 inhibitor	mABHD4 FP	SIAE primary	mABHD4 conf
O=C(CNc1ccc2ccccc2c1)N/N=C/c1ccccn1	.	-7	39*	15	12
CCCCNc1c(-c2ccc(OC)c(SC3CCCCC3)c2)nc2ccc(C)cn12	-1	.	33*!	3	37*
COc1ccc(OC)c(N/C(C)=C/C(=O)c2ccccc2)c1	7	-7	1	7	.
Cc1ccc2c(c1)Sc1c(ccc3ccccc13)N2	14	-1	30*	5	38*
CCOc1cc(/C=C2/C(=O)NN(c3cccc(Cl)c3)C2=O)ccc1O	-4	.	36*	6	38*
Nc1sc2c(c1C(=O)NCCc1ccccc1)CCCC2	.	.	37*	13	4
CCCS(=O)(=O)c1c(S(=O)(=O)CCC)c2ccc(C(N)=O)cn2c1C(=O)c1ccccc1	6	.	2	10	.
O=S(=O)(c1ccc(NC(=S)N/N=C/c2ccc(O)c(O)c2)cc1)N1CCOCC1	35	-12	31*	-4	21
CCOC(=O)[C@]12CCC=C1N(Cc1ccccc1)C(=O)[C@H](CC(=O)NCCCCc1ccccc1)C2	.	.	-5	-6	.
CC1=C(O)C(=O)C(C2=C(O)C(=O)C(C)=C(O)C2=O)=C(O)C1=O	33	.	40*	7	38*
O=C(O)/C=C/c1cccc(NC(=O)Nc2ccc([N+](=O)[O-])cc2)c1	-9	.	30*	0	22
C[n+]1c(-c2ccccc2)cc2c(=Cc3ccccc3)c3ccccc3n21	-14	.	-108	-68	.
COc1cc2[nH]c3c(Cl)ncnc3c2cc1OC	-3	-2	4	-1	.
CC(/C=N/Nc1nc2ccccc2[nH]1)=C\c1ccccc1	13	2	42*	11	44*
COC(=O)[C@@H](NCc1ccc(B(O)O)cc1)C(C)C	-3	.	48*	-6	36*
COc1cccc2cc(C(=O)C3=C(O)C(=O)N(CCN4CCOCC4)C3c3ccc(C(C)(C)C)cc3)oc12 (configuration not stated)	-1	.	2	6	.
O=C(O)CN1C(=O)/C(=C2\SC(=S)N(C(Cc3ccccc3)C(=O)O)C2=O)c2ccccc21 (configuration not stated)	-3	.	56*	2	45*
O=C(N1CCc2ccccc2C1)n1cc(C(O)(c2ccccc2)c2ccccc2)nn1	.	.	86*	-10	69*
COc1cc(N(C(C)=O)c2ccc(O)c(C(=O)O)c2)c2ncccc2c1	16	.	31*	13	47*
COc1cccc(/C=C2/C(=O)NN(c3ccc(C)c(C)c3)C2=O)c1	3	.	35*	11	13
COc1ccc2c(c1)nc(-c1cccc(Br)c1)c(=O)n2C(c1ccccn1)c1nc2ccccc2[nH]1 (configuration not stated)	.	.	-11	-1	.
Cc1cccc(C)c1OCc1nc2ccccc2[nH]1	2	-6	6	-7	.
O=C(N[C@H](C(=O)N1CCC[C@H]1C(=O)NCCc1ccccc1Cl)c1ccccc1)c1cccs1	.	.	-4	-6	.
Cc1cccc(Nc2cc(C)c3c(O)cccc3n2)c1C	9	3	30*	9	42*
Cc1ccccc1NC(=S)N/N=C/c1ccc(O)cc1O	35	1	34*	14	11
N#C/C(=C\c1cccnc1)C(=O)Nc1ccccc1	0	4	-4	2	.
O=c1[nH]c(-c2ccccc2)cn1C1CCN(Cc2ccc(-c3nc4ccc(Br)cc4nc3-c3ccccc3)cc2)CC1	.	.	-18	-9	.
COc1cc(/C=C2\N=C3CCCCCN3C2=O)ccc1O	0	6	8	4	.
COc1ccccc1C1NC(=O)NC(C)=C1C(=O)OCC1CCCCC1 (configuration not stated)	-12	.	0	5	.
COCCNC(=O)C(c1ccc(O)cc1)N(Cc1ccccc1)C(=O)CCC(=O)Nc1nccs1 (configuration not stated)	2	.	5	2	.

Compound activity as filed in PubChem.
